Assay outcomes (PubChem BioAssay)
STAT3 inh – reduces IL-6 driven STAT3 reporter signal. U3A cells, IL-6 STAT3-luciferase reporter, luminescence; host cell line lacks STAT1. inhibition, % at 5.5 µM. 190,000 tested, 0.89% active. AID 862;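 active = inhibition above the mean inhibition across all screened compounds plus 3 SD, cut at about 44% in these data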
STAT1 act-1 – activators of IFN-gamma induced STAT1 signaling; NIH 3T3 STAT1-luciferase reporter, luminescence; 100% = IFN-gamma alone, no compound; activation (% of control), % at 5.5 µM; 200,000 tested, 2.6% active;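 active = activation above the screen-wide mean activation plus 3 SD, cut at about 130% in these data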
APP 5'UTR act – APP 5'UTR luciferase reporter activation. AID 1276. 190,000 tested, 1% active. SH-SY5Y APP 5'UTR luciferase reporter, luminescence; zero percent = DMSO vehicle wells. activation, % at 2 µM;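 active = activation above a set limit, based on mean plus 3 SD of controls, cut at about 140% in these data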
NF-kB expr up – raises NF-kB expression in human neuronal cells | NF-kB reporter expression; hits give high values | fold change at 12.5 µM | 190,000 tested, 1.6% active | AID 1239; in the data active = fold change above about 3.3
STAT3 act-1 – activators of IL-6 induced STAT3 signaling | U3A cells, IL-6 STAT3-luciferase reporter, luminescence; 100% = signal with IL-6 EC80 alone | activation (% of control), % at 5.6 µM | 190,000 tested, 0.91% active;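 active = activation above the screen-wide mean of compound activation plus 3 SD, cut at about 130% in these data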
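Test system: human U3A cells carrying STAT3-luciferase construct; control set: IL-6-only wells as 100% reference; timing: compound pre-incubation 1 h before IL-6, then 6 h stimulation at 37 °C; also added: IL-6 stimulus at 33 ng/mL final; evaluation: % activation versus median of IL-6-stimulated wells; detection: reporter luminescence signal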
STAT1 inh-1 – inhibitors of IFN-gamma induced STAT1 signaling; NIH 3T3 STAT1-luciferase reporter, luminescence; inhibition, % at 5.5 µM; 200,000 tested, 0.35% active; AID 920;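 active = inhibition above a set limit, the mean inhibition across all tested compounds plus 3 SD, cut at about 34% in these data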
STAT3 act-2 – STAT3 activation, confirmation assay. shares compounds with STAT3 act-1. U3A STAT3-luciferase reporter, IL-6 potentiation, luminescence; U3A cells lack STAT1; 100 means same as IL-6 alone. potentiation (% of control), % at 5.7 µM. 1,200 tested, 64% active. AID 1267;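 active = percent activation of the STAT3 luciferase reporter above a set limit taken from the earlier primary screen, cut at about 130% in these data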
NFkB act STAT3ct – NF-kappaB activation in STAT3 activator counter-screen; shares compounds with STAT3 act-1; human cells, NF-kappaB reporter activation; activation (% of control), % at 5.7 µM; 1,200 tested, 11% active; in the data active = activation above about 120%;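 note: reporter induced by TNF-alpha stimulation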
STAT1 act-2 – counter-screen for STAT3 activators: STAT1 activation. shares compounds with STAT3 act-1. activation (% of control), % at 5.7 µM. 1,200 tested, 13% active. NIH 3T3 STAT1-luciferase reporter, IFN-gamma, luminescence;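 active = activation above the solvent-only control well mean plus 3 SD, set per screening run, cut at about 120% in these data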
STAT1 inh-2 – STAT1 inhibition, confirmation assay. AID 1263. inhibition, % at 5.5 µM. shares compounds with STAT1 inh-1. NIH 3T3 STAT1-luciferase reporter, IFN-gamma, luminescence. 200 tested, 55% active;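 active = triplicate mean inhibition exceeding the hit cutoff computed for the primary STAT1 screen, cut at about 35% in these data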
NFkB inh – NF-kappaB inhibition in STAT1 inhibitor counter-screen; shares compounds with STAT1 inh-1; HEK293T NF-kB luciferase reporter, TNF-alpha induced, luminescence; inhibition, % at 5.7 µM; 200 tested, 30% active; AID 1303;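 active = inhibition above the mean of solvent-only control wells plus 3 SD of those wells, cut at about 15% in these data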
STAT3 inh 2 – counter-screen for STAT1 inhibitors: STAT3 inhibition; 200 tested, 20% active; shares compounds with STAT1 inh-1; U3A cells, IL-6 STAT3 luciferase reporter, luminescence; cells lacking STAT1; inhibition, % at 5.7 µM;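 active = inhibition above the mean of solvent-only control wells plus 3 SD, set per campaign, cut at about 25% in these data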
STAT1 activ conf – STAT1 activation, confirmation assay | NIH 3T3 STAT1-luciferase reporter, IFN-gamma potentiation, luminescence; 100% = IFN-gamma EC80 alone, no compound | 1,200 tested, 97% active | AID 1262 | activation (% of control), % at 5.7 µM | shares compounds with STAT1 act-1;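 active = activation above a set limit carried over from the earlier primary STAT1 screen, cut at about 140% in these data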
NFkB act STAT1ct – counter-screen for STAT1 activators: NF-kappaB activation; shares compounds with STAT1 act-1; HEK293T NF-kB luciferase reporter, TNF-alpha stimulated, luminescence; 100% = TNF-alpha with vehicle only; activation (% of control), % at 5.7 µM; 1,200 tested, 43% active; AID 1306;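 active = activation above the mean of solvent-only control wells plus 3 SD, set per campaign, cut at about 130% in these data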;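 note: TNF-alpha given at a submaximal dose yielding about 80% of full reporter signal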
STAT3 act STAT1c – activates human STAT3, counter-screen to STAT1 activators | shares compounds with STAT1 act-1 | 1,200 tested, 46% active | U3A cells STAT3-luciferase reporter, IL-6, luminescence; cells lack STAT1; 100 = IL-6 alone, no compound effect | activation (% of control), % at 5.7 µM;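 active = activation above the solvent-only control well mean plus 3 SD, set per plate batch, cut at about 110% in these data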;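 note: higher means more STAT3 reporter activation so hits are non-selective activators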
Large screens that a line does not name were inactive (follow-up assays come after a bar, where shown). Rows were chosen to be rich in hits. Some 5.1% of all compounds tested hit in one or more screens of this group.

NP(=O)(Oc1ccc(Cl)cc1)Oc1ccc(Cl)cc1	none
N=C1c2ccccc2CN1CC(=O)c1ccccc1	STAT1 act-1 182, APP 5'UTR act 143, NF-kB expr up 7.8 | STAT1 activ conf 154 | NFkB act STAT1ct inactive | STAT3 act STAT1c 119
c1ccc2[nH]c(CCNC3CCCCC3)nc2c1	STAT3 act-1 137 | STAT3 act-2 inactive | NFkB act STAT3ct inactive | STAT1 act-2 inactive
O=C(Cn1cc(C(=O)c2ccccc2F)c2ccccc21)NC1CC1	none
COc1ccc(/C=C2/C(=O)NC(=O)N(c3ccc(C)c(C)c3)C2=O)cc1CN1C(=O)c2ccccc2C1=O	none
Cn1cccc1/C=C1\C(=O)NC(=O)N(Cc2ccco2)C1=O	STAT3 act-1 146 | STAT3 act-2 inactive | NFkB act STAT3ct inactive | STAT1 act-2 inactive
c1ccc2c(CN3CCCCCC3)c[nH]c2c1	none
CCCC/C(=N\O)c1c[nH]c2ccccc12	STAT3 act-1 141 | STAT3 act-2 155 | NFkB act STAT3ct inactive | STAT1 act-2 inactive
N#CSCC(=O)N1c2ccccc2CCc2ccccc21	none
COP(=O)(OC)C1(O)C(=O)Nc2ccc(Br)cc21 (stereo not given)	none
CC1=NN(c2ccccc2)C(=O)C1/C=C1\C(=O)NC(=O)N(c2cc(C)cc(C)c2)C1=O (stereo not given)	STAT3 act-1 159 | STAT3 act-2 142 | NFkB act STAT3ct inactive | STAT1 act-2 inactive
c1ccc2c(CNC3CCCCCC3)c[nH]c2c1	STAT3 act-1 152 | STAT3 act-2 139 | NFkB act STAT3ct inactive | STAT1 act-2 inactive
COc1cc(N2CCOCC2)ccc1/C=C1\C(=O)NC(=O)N(Cc2ccc3c(c2)OCO3)C1=O	none
C/C(=N\N1CCCCC1c1cccnc1)c1c(O)n(C2CCCCC2)c(=S)[nH]c1=O (stereo not given)	none
Cc1cc(C)cc(N2C(=O)NC(=O)/C(=C\C=C\c3ccco3)C2=O)c1	none
CC(=O)Nc1ccccc1C(=O)OCc1ccc(F)cc1	STAT1 act-1 175 | STAT1 activ conf inactive | NFkB act STAT1ct inactive | STAT3 act STAT1c inactive
C[C@H]1C[C@@H](C)C(=O)[C@@H]([C@H](O)CC2CC(=O)NC(=O)C2)C1	STAT1 inh-1 84 (no result: STAT3 inh, STAT3 act-1) | STAT1 inh-2 41 | NFkB inh 76 | STAT3 inh 2 91
COc1ccc2c(c1)CC1(CN2C)C(=O)NC(=O)N(c2ccc(C)cc2)C1=O (stereo not given)	none
O=C(CSC1c2ccccc2-c2ccccc21)N/N=C/c1ccccc1O	none
Cc1nn(Cc2ccccc2)c(C)c1C(=O)OCC(=O)Nc1ccccc1SCC#N	STAT3 act-1 138 | STAT3 act-2 inactive | NFkB act STAT3ct inactive | STAT1 act-2 inactive
CN1C(=O)/C(=C/c2ccc(N3CCCCCC3)o2)C(=O)NC1=S	STAT1 act-1 166 | STAT1 activ conf 213 | NFkB act STAT1ct 148 | STAT3 act STAT1c 126
Cc1c(C(=O)C(=O)N2CCC3(CC2)OCCO3)c2ccccc2n1C	none
O=C(Nc1ccc(OC(=O)N2CCCCC2)cc1)N1CCOCC1	STAT1 inh-1 36 | STAT1 inh-2 inactive | NFkB inh inactive | STAT3 inh 2 inactive
